Marks after values point to notes of the source that are not given here.
Assay: Safety and tolerability
Type: in vivo, Japanese patients
Summary of the method: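 In this open-label study, once-daily oral dosing escalated 20–300 mg/d by Bayesian continual reassessment. DLTs were judged from Cycles 0 and 1, and MTD/RD came from the posterior mean DLT rate plus investigator assessment. Treatment-emergent AEs were graded by NCI-CTCAE v4.0 for seriousness, duration and relatedness. The safety analysis set comprised all patients given ≥1 dose.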

CCc1nc(C(N)=O)c(Nc2ccc(N3CCC(N4CCN(C)CC4)CC3)c(OC)c2)nc1NC1CCOCC1 [gilteritinib]
AEs leading to discontinuation of the study drug (20 mg (n = 1)): 0 n (%)
Any AE (20 mg (n = 1)): 1 (100%) n (%)
Deaths (20 mg (n = 1)): 0 n (%)
Drug-related AE (20 mg (n = 1)): 1 (100%) n (%)
Drug-related AEs leading to discontinuation of the study drug (20 mg (n = 1)): 0 n (%)
Drug-related grade ≥3 AEs (20 mg (n = 1)): 0 n (%)
Drug-related serious AEs (20 mg (n = 1)): 0 n (%)
Grade ≥3 AEs (20 mg (n = 1)): 1 (100%) n (%)
Serious AE: Acute cholangitis (20 mg (n = 1)): 0 n (%)
Serious AE: Bronchopneumonia (20 mg (n = 1)): 0 n (%)
Serious AE: Bronchopulmonary aspergillosis (20 mg (n = 1)): 0 n (%)
Serious AE: Cardiomyopathy (20 mg (n = 1)): 0 n (%)
Serious AE: Device-related infection (20 mg (n = 1)): 0 n (%)
Serious AE: Edema (20 mg (n = 1)): 0 n (%)
Serious AE: Febrile neutropenia (20 mg (n = 1)): 0 n (%)
Serious AE: Increased level of fibrin degradation products (20 mg (n = 1)): 0 n (%)
Serious AE: Pneumonia (20 mg (n = 1)): 0 n (%)
Serious AE: Sepsis (20 mg (n = 1)): 0 n (%)
Serious AE: Subdural hematoma (20 mg (n = 1)): 0 n (%)
Serious AEs (20 mg (n = 1)): 0 n (%)
AEs leading to discontinuation of the study drug (40 mg (n = 4)): 1 (25%) n (%)
Any AE (40 mg (n = 4)): 4 (100%) n (%)
Deaths (40 mg (n = 4)): 0 n (%)
Drug-related AE (40 mg (n = 4)): 3 (75%) n (%)
Drug-related AEs leading to discontinuation of the study drug (40 mg (n = 4)): 1 (25%) n (%)
Drug-related grade ≥3 AEs (40 mg (n = 4)): 1 (25%) n (%)
Drug-related serious AEs (40 mg (n = 4)): 1 (25%) n (%)
Grade ≥3 AEs (40 mg (n = 4)): 2 (50%) n (%)
Serious AE: Acute cholangitis (40 mg (n = 4)): 0 n (%)
Serious AE: Bronchopneumonia (40 mg (n = 4)): 0 n (%)
Serious AE: Bronchopulmonary aspergillosis (40 mg (n = 4)): 0 n (%)
Serious AE: Cardiomyopathy (40 mg (n = 4)): 0 n (%)
Serious AE: Device-related infection (40 mg (n = 4)): 1 (25%) n (%)
Serious AE: Edema (40 mg (n = 4)): 1 (25%) n (%)
Serious AE: Febrile neutropenia (40 mg (n = 4)): 0 n (%)
Serious AE: Increased level of fibrin degradation products (40 mg (n = 4)): 0 n (%)
Serious AE: Pneumonia (40 mg (n = 4)): 1 (25%) n (%)
Serious AE: Sepsis (40 mg (n = 4)): 0 n (%)
Serious AE: Subdural hematoma (40 mg (n = 4)): 0 n (%)
Serious AEs (40 mg (n = 4)): 1 (25%) n (%)
AE resulting in permanent discontinuation: pneumonia (40 mg/d): 1 n
AEs leading to discontinuation of the study drug (80 mg (n = 4)): 1 (25%) n (%)
Any AE (80 mg (n = 4)): 4 (100%) n (%)
Drug-related AE (80 mg (n = 4)): 3 (75%) n (%)
Drug-related AEs leading to discontinuation of the study drug (80 mg (n = 4)): 1 (25%) n (%)
Drug-related grade ≥3 AEs (80 mg (n = 4)): 1 (25%) n (%)
Drug-related serious AEs (80 mg (n = 4)): 1 (25%) n (%)
Grade ≥3 AEs (80 mg (n = 4)): 2 (50%) n (%)
Serious AE: Acute cholangitis (80 mg (n = 4)): 1 (25%) n (%)
Serious AE: Bronchopneumonia (80 mg (n = 4)): 1 (25%) n (%)
Serious AE: Bronchopulmonary aspergillosis (80 mg (n = 4)): 0 n (%)
Serious AE: Cardiomyopathy (80 mg (n = 4)): 0 n (%)
Serious AE: Device-related infection (80 mg (n = 4)): 0 n (%)
Serious AE: Edema (80 mg (n = 4)): 0 n (%)
Serious AE: Febrile neutropenia (80 mg (n = 4)): 0 n (%)
Serious AE: Increased level of fibrin degradation products (80 mg (n = 4)): 0 n (%)
Serious AE: Pneumonia (80 mg (n = 4)): 0 n (%)
Serious AE: Sepsis (80 mg (n = 4)): 1 (25%) n (%)
Serious AE: Subdural hematoma (80 mg (n = 4)): 1 (25%) n (%)
Serious AEs (80 mg (n = 4)): 1 (25%) n (%)
Deaths (80 mg (n = 4), cause of death considered related to the study drug): 1 (25%) ^a n (%)
AE resulting in permanent discontinuation: subdural hematoma (80 mg/d): 1 n
AEs leading to discontinuation of the study drug (120 mg (n = 4)): 0 n (%)
Any AE (120 mg (n = 4)): 4 (100%) n (%)
Deaths (120 mg (n = 4)): 0 n (%)
Drug-related AE (120 mg (n = 4)): 4 (100%) n (%)
Drug-related AEs leading to discontinuation of the study drug (120 mg (n = 4)): 0 n (%)
Drug-related grade ≥3 AEs (120 mg (n = 4)): 1 (25%) n (%)
Drug-related serious AEs (120 mg (n = 4)): 0 n (%)
Grade ≥3 AEs (120 mg (n = 4)): 2 (50%) n (%)
Serious AE: Acute cholangitis (120 mg (n = 4)): 0 n (%)
Serious AE: Bronchopneumonia (120 mg (n = 4)): 0 n (%)
Serious AE: Bronchopulmonary aspergillosis (120 mg (n = 4)): 0 n (%)
Serious AE: Cardiomyopathy (120 mg (n = 4)): 0 n (%)
Serious AE: Device-related infection (120 mg (n = 4)): 0 n (%)
Serious AE: Edema (120 mg (n = 4)): 0 n (%)
Serious AE: Febrile neutropenia (120 mg (n = 4)): 0 n (%)
Serious AE: Increased level of fibrin degradation products (120 mg (n = 4)): 0 n (%)
Serious AE: Pneumonia (120 mg (n = 4)): 0 n (%)
Serious AE: Sepsis (120 mg (n = 4)): 0 n (%)
Serious AE: Subdural hematoma (120 mg (n = 4)): 0 n (%)
Serious AEs (120 mg (n = 4)): 0 n (%)

Source: paper PMC6172068 (Cancer Science, 2018)
